This passage reports PPB results from ChEMBL document CHEMBL1125797, “Synthesis, characterization and myocardial uptake of cationic bis(arene)technetium(I) complexes” (J Med Chem, 1991).

For one assay, the species on record is Homo sapiens. The experiment in a line: The compound was tested for the plasma binding in human. The class given is functional. A digest of the protocol: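 Fresh heparinized human plasma (1.0 mL, obtained daily) was spiked with 0.02 mL test solution and incubated about 15 min. Duplicate samples went through saline-equilibrated Sephadex G-25 desalting columns by centrifugation. Eluate and gel were γ-counted for 1 min or to 1% σ error. % bound = net cpm eluate / net cpm (eluate + gel) × 100.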

The species entered for a further assay is Rattus norvegicus. Briefly: The compound was tested for the plasma binding in rat. The class given is functional. A digest of the protocol:
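Plasma protein binding was measured in rat plasma samples collected during the rat biodistribution studies, after tail vein injection of the 99mTc complex in saline (~25 μCi/kg).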

Consider Bis(m-xylene)technetium, for which the PPB in the assay filed under Homo sapiens was 11%; in the assay listed under Rattus norvegicus it was 12%.
